Compound activity from PubChem BioAssay.
A selection: hits, their analogues and other compounds. The true share with any hit is near 1.6%.
NR2E3 ag-1: agonists of human NR2E3 nuclear receptor | Q9Y5X4 | CHO-S Gal4-NCOR/VP16-NR2E3 two-hybrid, luciferase | inhibition of corepressor binding, % at 3.98 µM | 0.35% of 360,000 active | AID 602229;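 active = inhibition above the mean of all tested compounds plus 3 SD, cut at about 70% in these data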;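 note: 0% = DMSO with NR2E3 transfected cells and 100% = cells lacking NR2E3 construct; higher means lower luciferase signal from less NR2E3 corepressor binding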
Target sequence (Q9Y5X4 whole entry, looked up, the tested form may be a part): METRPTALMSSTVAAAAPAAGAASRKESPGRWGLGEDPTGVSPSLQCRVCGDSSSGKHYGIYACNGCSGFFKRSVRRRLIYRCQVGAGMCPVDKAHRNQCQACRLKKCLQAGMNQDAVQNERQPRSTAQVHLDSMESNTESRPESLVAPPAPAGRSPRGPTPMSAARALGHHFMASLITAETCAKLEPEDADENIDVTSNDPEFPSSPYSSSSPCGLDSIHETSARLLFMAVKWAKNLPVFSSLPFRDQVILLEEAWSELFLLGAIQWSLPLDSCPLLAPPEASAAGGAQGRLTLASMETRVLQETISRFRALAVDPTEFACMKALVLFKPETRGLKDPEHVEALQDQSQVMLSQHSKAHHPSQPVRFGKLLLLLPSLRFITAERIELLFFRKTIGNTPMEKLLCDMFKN
Rev-erbA mod: Rev-erb alpha (human) modulation; 0.79% of 370,000 active; AID 1259318; Rev-erbα–FITC-DNA binding, fluorescence polarization, 90 min; activity, % at 10 µM;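 active = activity above about 14%, limit read from the data; passing the limit was not always enough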;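 note: 0% = DMSO wells with 35 nM protein and 100% = DMSO wells with 750 nM protein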
VLA-4 inh: inhibition in a human VLA-4 binding assay; P13612; VLA-4 expressing cells, ligand binding flow cytometry; inhibition, % (about 7 µM as worked out from the volumes in the protocol); 0.2% of 330,000 active; AID 2557; in the data active = inhibition above about 50%
NR2E3 ag-2: agonists of human nuclear receptor NR2E3 | Q9Y5X4 | GST-NR2E3/biotin-RetCOR TR-FRET, 1536-well | inhibition of corepressor binding, % at 4.78 µM | 0.12% of 320,000 active;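 active = percent inhibition above the cutoff of mean plus 3 SD of all tested compounds, set per screening campaign, cut at about 20% in these data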;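 note: 0% = DMSO wells and 100% = biotin wells as full block of FRET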
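System: GST-tagged NR2E3 plus biotinylated RetCOR corepressor; Amount: 1.35 nM GST-tagged NR2E3 final; Dosing: single nominal compound dose of 4.8 µM; Schedule: 5 h incubation at 4 °C; Technique: TR-FRET with europium anti-GST and streptavidin-D2, 340 nm excitation; Controls: biotin wells as high control, 0.6% DMSO wells as low control.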
PG9 binder: binds the HIV-1 gp120 antibody PG9. TR-FRET gp120-PG9 antibody binding. inhibition, % at 6.7 µM. 0.43% of 360,000 active. AID 624416; in the data active = inhibition above about 8.5%
NR1D1 mod conf: confirmation of modulators of human Rev-erb alpha DNA binding; Rev-erb alpha FITC-DNA binding, fluorescence polarization, 90 min; activation, % at 25 µM; shares compounds with Rev-erbA mod; 61% of 3,000 active; AID 1259319;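 active = activation at or above a set limit, or at least 3 SD above the negative control mean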;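 note: 0% = 35 nM protein with DMSO and 100% = 750 nM protein high control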
RORg DNA counter: RORgamma DNA-binding activity, dose-response counter-screen. shares compounds with Rev-erbA mod. 8% of 910 active. IC50, µM. purified RORgamma protein-FITC-DNA binding, fluorescence polarization;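 active = Compounds whose fitted half-maximal concentration for disrupting protein-DNA binding is below 10 micromolar; the record names Rev-erb in its text, so the target is in doubt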
The depositor's hits bear a star; nt = no result given.

SMILES	NR2E3 ag-1	Rev-erbA mod	VLA-4 inh	NR2E3 ag-2	PG9 binder	NR1D1 mod conf	others
O=[N+]([O-])c1ccc(N2CCOCC2)c2cccnc12	-9	5	0	-2	-2	nt
O=C1NC(=O)N(c2ccc3c(c2)OCO3)C(=O)/C1=C\c1ccc(N2CCCCC2)o1	-3	26*	14	0	-8	26*
Cc1ccccc1N1C(=O)NC(=O)/C(=C/c2ccc(N3CCOCC3)o2)C1=O	22	17	-11	2	-4	nt
O=c1c(C=NCc2cccs2)c(O)n(C2CCCCC2)c(=O)n1C1CCCCC1	-6	63*	4	0	0	2
O=c1[nH]c(=S)n(Cc2ccc(F)cc2)c(O)c1C=NCc1ccc2c(c1)OCO2	-15	25*	5	0	1	12
CCC(c1nnnn1C1CCCC1)N1CCC2(CC1)C(=O)NCN2c1ccccc1 (stereo not given)	-4	-4	nt	nt	-3	nt
CCOc1ccc(-n2c(-c3ccoc3)nc3ccccc3c2=O)cc1	-14	0	0	-1	-1	nt
O=C1N[C@H](Cc2ccccc2)C(=O)N2[C@@H]3[C@H](C[C@@H]12)c1ccccc1N3OOSc1ccccc1	-35	-3	2	7	-1	nt
O=c1c(C=NCCN2CCNCC2)c(O)n(C2CCCCC2)c(=O)n1C1CCCCC1	2	nt	0	5	nt	nt
COc1cccc(N=Nc2c(O)[nH]c(=S)[nH]c2=O)c1	-24	5	-7	-1	-10	nt
CCCCOCCCN1C(C)=CC(=C2C(=O)NC(=S)NC2=O)C=C1C	-25	41*	11	0	-1	-2
O=c1n(Cl)c(=O)n(Cl)c(=O)n1Cl	nt	0	nt	nt	nt	nt
CN1C(=O)C(=Cc2ccc(N3CCCCCC3)o2)C(=O)N(C)C1=S	-25	39*	-17	0	-3	60*	RORg DNA counter=>40
CCCCOC(=O)COc1cc(C)cc2oc(=O)c3c(c12)CCC3	-11	26*	-6	2	-2	13
CN1C(=O)C(=Cc2ccc(N3CCOCC3)o2)C(=O)N(C)C1=O	-27	41*	2	-1	-9	44*	RORg DNA counter=>40
Cc1cc2c(C(F)(F)F)cc(=O)oc2c2c1NCCC2	-9	17*	0	2	3	17*
O=C1NC(=S)SC1=Cc1ccc(N(CCCl)CCCl)cc1	-27	24*	nt	nt	-2	20*
COc1ccc(N=Nc2c(O)[nH]c(=S)[nH]c2=O)cc1	-71	27*	-22	-6	-12	19*
C[n+]1c(-c2ccccc2)c2cc(N)ccc2c2ccc(N)cc21	14	-22	-213	-5	-18	nt
Cn1cc(Br)c(C(=O)Nc2ccc3c(C(F)(F)F)cc(=O)oc3c2)n1	-16	15*	5	nt	0	3
C=C1C(=O)OC2CC3(C)OC3C3OC3C3=CC(OC3=O)C12 (stereo not given)	44	0	nt	nt	0	nt
CC1CC(C)CN(C(=O)COC(=O)c2cn(C)c3ccccc23)C1 (stereo not given)	-11	-2	3	2	-1	nt
O=C1NC(=O)C2(CCCC2)C(=O)N1	6	2	nt	nt	3	nt
CC1C2Cc3ccc(O)cc3C1(C)CCN2CC1CC1 (stereo not given)	nt	-2	nt	nt	1	nt
O=[N+]([O-])c1ccc(N2CCCCCC2)c2nonc12	-12	56*	-8	-1	-4	49*	RORg DNA counter=4.1*
C#CC[N+]1(C)[C@@H]2CC(OC(=O)C(CO)c3ccccc3)C[C@H]1C(O)C2 (stereo not given in full)	-15	-5	12	0	1	nt
CCCCCCn1c(=O)c(C(=O)Nc2cnccn2)c(O)c2ccccc21	-16	14*	3	1	-2	17
